# Calls of active or inactive are those of the source. The rule behind the calls is not given here.
# What was measured:
# [1] = target: T1, Fatty-acid amide hydrolase 1 (Rattus norvegicus) (UniProt P97612); assay: Inhibition of FAAH in rat brain membrane assessed as [14C]anandamide hydrolysis at 50 uM by scintillation counting; format: cell membranes
# T1 sequence (whole entry): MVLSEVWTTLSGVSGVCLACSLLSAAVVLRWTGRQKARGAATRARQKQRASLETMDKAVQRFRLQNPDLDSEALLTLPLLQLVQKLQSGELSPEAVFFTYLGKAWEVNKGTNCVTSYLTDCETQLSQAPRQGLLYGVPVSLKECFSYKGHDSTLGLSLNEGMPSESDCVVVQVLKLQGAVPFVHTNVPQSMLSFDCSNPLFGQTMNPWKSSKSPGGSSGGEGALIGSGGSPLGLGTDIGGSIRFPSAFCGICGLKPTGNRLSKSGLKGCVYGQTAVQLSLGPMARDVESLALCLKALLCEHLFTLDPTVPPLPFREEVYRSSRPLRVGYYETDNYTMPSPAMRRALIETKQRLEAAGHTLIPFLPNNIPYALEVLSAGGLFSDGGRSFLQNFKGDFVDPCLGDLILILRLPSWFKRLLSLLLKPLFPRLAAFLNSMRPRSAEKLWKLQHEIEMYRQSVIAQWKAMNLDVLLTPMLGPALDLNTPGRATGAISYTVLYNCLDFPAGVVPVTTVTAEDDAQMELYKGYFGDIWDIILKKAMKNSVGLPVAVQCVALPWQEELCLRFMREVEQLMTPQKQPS
# Summary of the method: (§1)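 Enzyme source was a rat brain membrane pellet resuspended in 50 mM Tris-HCl, pH 9.0, 70 µg protein per assay. It was incubated with compound (10 or 50 µM) and [14C]anandamide (10000 cpm) for 30 min at 37 °C. After CHCl3/MeOH (1:1) extraction, [14C]ethanolamine in the aqueous phase was counted by scintillation. Points were run in duplicate.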
# [2] = target: T2, Cannabinoid receptor 1 (Homo sapiens, UniProt P21554); assay: Displacement of [3H]CP-55940 from human recombinant CB1 receptor expressed in HEK293 cells at 10 uM; format: cell-based
# [3] = target: T3, Cannabinoid receptor 2 (Homo sapiens, UniProt P34972); assay: Displacement of [3H]CP-55940 from human recombinant CB2 receptor expressed in HEK293 cells at 10 uM; format: cell-based
# [4] = target: Prostaglandin G/H synthase 1 (Homo sapiens, UniProt P23219); assay: Inhibition of cyclooxygenase 1 in human whole blood assessed as thromboxane B2 level; format: tissue-based
# Summary of the method: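 Fresh whole blood came from a healthy volunteer free of NSAIDs for 2 weeks. 1 mL aliquots received test agent in DMSO and were left to clot for 1 h at 37 °C. Serum TXB2 was measured by GC-MS/MS, in quadruplicate.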
# [5] = system: Mus musculus; assay: Toxicity in C57BL/6 mouse assessed as loss of locomotor behavior at 325 mg/kg; format: organism-based; parameters: dose 325 mg/kg; conditions: in vivo
# [6] = target: T4, Prostaglandin G/H synthase 2 (Homo sapiens, UniProt P35354); assay: Inhibition of cyclooxygenase 2 in human whole blood assessed as prostaglandin E2 level
# T4 sequence (P35354 whole entry): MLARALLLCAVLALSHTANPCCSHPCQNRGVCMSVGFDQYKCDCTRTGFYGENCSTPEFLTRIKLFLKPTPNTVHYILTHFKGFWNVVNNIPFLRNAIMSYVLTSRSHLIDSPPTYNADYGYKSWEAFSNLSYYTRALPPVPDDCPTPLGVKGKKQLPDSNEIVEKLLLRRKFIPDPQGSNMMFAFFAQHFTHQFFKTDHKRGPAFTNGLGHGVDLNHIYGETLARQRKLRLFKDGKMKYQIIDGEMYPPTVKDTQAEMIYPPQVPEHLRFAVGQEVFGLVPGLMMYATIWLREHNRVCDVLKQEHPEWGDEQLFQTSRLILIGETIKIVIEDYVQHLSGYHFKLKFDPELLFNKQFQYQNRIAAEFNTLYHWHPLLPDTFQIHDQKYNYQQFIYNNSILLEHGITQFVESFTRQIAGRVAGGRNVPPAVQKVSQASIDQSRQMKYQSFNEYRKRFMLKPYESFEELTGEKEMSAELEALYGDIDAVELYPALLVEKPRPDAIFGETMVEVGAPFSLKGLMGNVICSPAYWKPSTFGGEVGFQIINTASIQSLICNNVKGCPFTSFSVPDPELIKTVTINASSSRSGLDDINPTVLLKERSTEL
# [7] = target: T2, Cannabinoid receptor 1; assay: Displacement of [3H]CP-55940 from human recombinant CB1 receptor expressed in HEK293 cells; format: cell-based
# Summary of the method: (§2)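 Membranes were from HEK-293 cells overexpressing human CB1 or CB2, with [3H]CP-55,940 as radioligand (Kd 0.18 nM CB1, 0.31 nM CB2). Test compound (1 nM-10 µM) was incubated 90 min at 30 °C. Displaced radioligand was counted by scintillation. Ki came from IC50 via Cheng-Prusoff, with triplicate points; single-concentration screens were run in duplicate.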
# [8] = target: T3, Cannabinoid receptor 2; assay: Displacement of [3H]CP-55940 from human recombinant CB2 receptor expressed in HEK293 cells; format: cell-based; summary of the method: as §2
# [9] = target: T1, Fatty-acid amide hydrolase 1 (Rattus norvegicus); assay: Inhibition of FAAH in rat brain membrane assessed as [14C]anandamide hydrolysis at 10 uM by scintillation counting; format: cell membranes; summary of the method: as §1
# [10] = system: Mus musculus; assay: Antinociceptive activity against formalin-induced nociceptive behavior in C57BL/6 mouse assessed as mean licking time at 200 mg/kg, ip administered 15 mins prior to formalin challenge measured upto 10 mins relative to control; format: functional; conditions: route intraperitoneal
# Summary of the method: (§3)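 C57BL/6 mice (n = 6-8 per group) were habituated 15-20 min in an observation chamber with mirrors, then given the compound ip at 6 µL/g in PBS/DMSO. Formalin (5%, 20 µL) went into the dorsal left hind paw 15 min later. Licking of the injected paw was summed over 0-10 min (phase 1) and 15-45 min (phase 2) and expressed as % of the vehicle control. Groups were compared by t test.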
# [11] = system: Mus musculus; assay: Antinociceptive activity against formalin-induced nociceptive behavior in C57BL/6 mouse assessed as mean licking time at 200 mg/kg, ip administered 15 mins prior to formalin challenge measured after 15 to 45 mins relative to control; format: functional; conditions: route intraperitoneal; summary of the method: as §3
# [12] = system: Mus musculus; assay: Antinociceptive activity against formalin-induced nociceptive behavior in C57BL/6 mouse assessed as mean licking time at 27.5 mg/kg, ip administered 15 mins prior to formalin challenge measured after 15 to 45 mins relative to control; format: functional; conditions: route intraperitoneal; summary of the method: as §3
# [13] = system: Mus musculus; assay: Antinociceptive activity against formalin-induced nociceptive behavior in C57BL/6 mouse assessed as mean licking time at 55 mg/kg, ip administered 15 mins prior to formalin challenge measured after 15 to 45 mins relative to control; format: functional; conditions: route intraperitoneal; summary of the method: as §3
# [14] = system: Mus musculus; assay: Antinociceptive activity against formalin-induced nociceptive behavior in C57BL/6 mouse assessed as mean licking time at 275 mg/kg, ip administered 15 mins prior to formalin challenge measured after 15 to 45 mins relative to control; format: functional; conditions: route intraperitoneal; summary of the method: as §3
# [15] = species on record: Mus musculus; assay: Toxicity in C57BL/6 mouse assessed as loss of locomotor behavior; format: organism-based; conditions: in vivo
# [16] = system: Mus musculus; assay: Antinociceptive activity against formalin-induced nociceptive behavior in C57BL/6 mouse assessed as mean licking time lat 27.5 mg/kg, ip administered 15 mins prior to formalin challenge measured upto 10 mins relative to control; format: functional; conditions: route intraperitoneal; summary of the method: as §3
# [17] = system: Mus musculus; assay: Antinociceptive activity against formalin-induced nociceptive behavior in C57BL/6 mouse assessed as mean licking time at 55 mg/kg, ip administered 15 mins prior to formalin challenge measured upto 10 mins relative to control; format: functional; conditions: route intraperitoneal; summary of the method: as §3
# [18] = system: Mus musculus; assay: Antinociceptive activity against formalin-induced nociceptive behavior in C57BL/6 mouse assessed as mean licking time at 275 mg/kg, ip administered 15 mins prior to formalin challenge measured upto 10 mins relative to control; format: functional; conditions: route intraperitoneal; summary of the method: as §3
# [19] = target: T5, Prostaglandin G/H synthase 2 (Homo sapiens) (UniProt P35354); assay: Inhibition of cyclooxygenase 2 in human whole blood assessed as prostaglandin E2 level
# T5 sequence (whole entry): T4 sequence (P35354 whole entry)
# [20] = target: T6, Prostaglandin G/H synthase 1 (Ovis aries) (UniProt P05979); assay: Inhibition of ovine cyclooxygenase 1 assessed as prostaglandin F2alpha level at 10 uM by enzyme immunoassay relative to control
# T6 sequence (whole entry): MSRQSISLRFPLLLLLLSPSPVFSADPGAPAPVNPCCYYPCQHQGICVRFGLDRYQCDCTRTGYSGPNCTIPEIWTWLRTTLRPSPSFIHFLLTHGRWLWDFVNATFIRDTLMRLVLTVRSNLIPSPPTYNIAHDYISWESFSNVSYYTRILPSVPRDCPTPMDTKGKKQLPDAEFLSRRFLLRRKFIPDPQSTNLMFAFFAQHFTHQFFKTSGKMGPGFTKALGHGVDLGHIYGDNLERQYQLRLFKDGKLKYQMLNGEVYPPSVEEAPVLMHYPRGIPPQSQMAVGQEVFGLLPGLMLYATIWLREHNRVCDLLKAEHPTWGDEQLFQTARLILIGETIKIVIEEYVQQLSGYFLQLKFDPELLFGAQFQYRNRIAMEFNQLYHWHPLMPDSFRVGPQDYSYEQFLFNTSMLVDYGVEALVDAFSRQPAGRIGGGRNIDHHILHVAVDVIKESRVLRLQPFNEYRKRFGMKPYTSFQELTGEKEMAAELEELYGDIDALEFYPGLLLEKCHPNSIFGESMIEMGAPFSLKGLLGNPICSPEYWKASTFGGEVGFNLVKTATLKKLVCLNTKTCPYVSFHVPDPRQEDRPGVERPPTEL
# Summary of the method: (§4)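 Isolated ovine COX-1 or human recombinant COX-2 was incubated with compound at 1 or 10 µM for 10 min at 37 °C. Buffer was 0.1 M Tris-HCl pH 8.0 with 5 mM EDTA and 2 mM phenol. PGH2 formed was reduced to PGF2α with stannous chloride for quantification. Ketoprofen (10 µM) served as reference; values are means of four experiments.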
# [21] = target: T5, Prostaglandin G/H synthase 2 (Homo sapiens); assay: Inhibition of human recombinant cyclooxygenase 2 assessed as prostaglandin F2alpha level at 10 uM by enzyme immunoassay relative to control; summary of the method: as §4
# [22] = target: T6, Prostaglandin G/H synthase 1 (Ovis aries); assay: Inhibition of ovine cyclooxygenase 1 assessed as prostaglandin F2alpha level at 1 uM by enzyme immunoassay relative to control; summary of the method: as §4
# [23] = target: T5, Prostaglandin G/H synthase 2 (Homo sapiens); assay: Inhibition of human recombinant cyclooxygenase 2 assessed as prostaglandin F2alpha level at 1 uM by enzyme immunoassay relative to control; summary of the method: as §4
# [24] = system: Mus musculus; assay: Antinociceptive activity against formalin-induced nociceptive behavior in C57BL/6 mouse assessed as mean licking time at 5 mg/kg, ip administered 15 mins prior to formalin challenge measured upto 10 mins relative to control; format: functional; conditions: route intraperitoneal; summary of the method: as §3
# [25] = system: Mus musculus; assay: Antinociceptive activity against formalin-induced nociceptive behavior in C57BL/6 mouse assessed as mean licking time at 10 mg/kg, ip administered 15 mins prior to formalin challenge measured upto 10 mins relative to control; format: functional; conditions: route intraperitoneal; summary of the method: as §3
# [26] = system: Mus musculus; assay: Antinociceptive activity against formalin-induced nociceptive behavior in C57BL/6 mouse assessed as mean licking time at 50 mg/kg, ip administered 15 mins prior to formalin challenge measured upto 10 mins relative to control; format: functional; conditions: route intraperitoneal; summary of the method: as §3
# [27] = system: Mus musculus; assay: Antinociceptive activity against formalin-induced nociceptive behavior in C57BL/6 mouse assessed as mean licking time at 5 mg/kg, ip administered 15 mins prior to formalin challenge measured after 15 to 45 mins relative to control; format: functional; conditions: route intraperitoneal; summary of the method: as §3
# [28] = system: Mus musculus; assay: Antinociceptive activity against formalin-induced nociceptive behavior in C57BL/6 mouse assessed as mean licking time at 10 mg/kg, ip administered 15 mins prior to formalin challenge measured after 15 to 45 mins relative to control; format: functional; conditions: route intraperitoneal; summary of the method: as §3
# [29] = system: Mus musculus; assay: Antinociceptive activity against formalin-induced nociceptive behavior in C57BL/6 mouse assessed as mean licking time at 50 mg/kg, ip administered 15 mins prior to formalin challenge measured after 15 to 45 mins relative to control; format: functional; conditions: route intraperitoneal; summary of the method: as §3
# T2 sequence (P21554 whole entry): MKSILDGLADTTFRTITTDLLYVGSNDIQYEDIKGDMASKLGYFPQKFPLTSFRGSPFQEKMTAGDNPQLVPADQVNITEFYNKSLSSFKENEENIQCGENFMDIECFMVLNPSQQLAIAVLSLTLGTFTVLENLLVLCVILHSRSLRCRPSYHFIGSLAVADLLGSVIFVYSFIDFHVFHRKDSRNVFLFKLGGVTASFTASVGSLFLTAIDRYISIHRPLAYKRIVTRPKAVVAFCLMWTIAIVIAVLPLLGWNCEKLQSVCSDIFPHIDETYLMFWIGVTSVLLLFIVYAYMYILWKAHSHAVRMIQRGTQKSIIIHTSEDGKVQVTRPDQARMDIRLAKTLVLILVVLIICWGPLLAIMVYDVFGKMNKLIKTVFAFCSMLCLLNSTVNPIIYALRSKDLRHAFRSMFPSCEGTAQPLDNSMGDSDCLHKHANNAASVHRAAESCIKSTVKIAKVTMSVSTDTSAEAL
# Prostaglandin G/H synthase 1, sequence (P23219 whole entry): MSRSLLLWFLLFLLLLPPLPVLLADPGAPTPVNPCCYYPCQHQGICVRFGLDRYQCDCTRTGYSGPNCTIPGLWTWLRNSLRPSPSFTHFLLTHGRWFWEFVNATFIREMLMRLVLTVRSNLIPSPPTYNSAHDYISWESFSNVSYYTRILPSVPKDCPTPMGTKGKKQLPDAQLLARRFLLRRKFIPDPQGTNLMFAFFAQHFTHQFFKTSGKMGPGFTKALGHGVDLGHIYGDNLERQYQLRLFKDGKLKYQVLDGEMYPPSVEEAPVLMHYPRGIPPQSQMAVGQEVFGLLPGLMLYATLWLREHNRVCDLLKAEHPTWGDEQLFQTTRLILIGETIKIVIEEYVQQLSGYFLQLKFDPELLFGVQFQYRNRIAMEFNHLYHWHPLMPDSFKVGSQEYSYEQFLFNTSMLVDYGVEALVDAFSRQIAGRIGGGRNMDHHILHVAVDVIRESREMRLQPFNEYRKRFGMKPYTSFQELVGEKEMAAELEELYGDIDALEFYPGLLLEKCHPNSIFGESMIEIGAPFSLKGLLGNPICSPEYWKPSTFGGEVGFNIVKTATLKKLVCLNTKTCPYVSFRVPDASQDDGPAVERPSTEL
# T3 sequence (P34972 whole entry): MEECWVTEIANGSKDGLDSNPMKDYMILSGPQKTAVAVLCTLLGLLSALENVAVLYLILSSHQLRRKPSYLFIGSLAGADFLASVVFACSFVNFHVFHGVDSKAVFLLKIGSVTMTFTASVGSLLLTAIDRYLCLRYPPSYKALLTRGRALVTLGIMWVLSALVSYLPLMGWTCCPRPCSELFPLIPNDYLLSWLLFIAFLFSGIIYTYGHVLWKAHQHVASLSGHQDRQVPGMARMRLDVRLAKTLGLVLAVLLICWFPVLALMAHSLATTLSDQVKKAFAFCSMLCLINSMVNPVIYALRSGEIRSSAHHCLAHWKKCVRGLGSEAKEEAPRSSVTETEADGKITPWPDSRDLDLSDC
SMILES,inhibition [1] [%],Activity [2] [%],Activity [3] [%],Ki [7] [nM],Ki [8] [nM],inhibition [9] [%],Activity [4],also measured
COc1cc(NC(C)=O)ccc1O,8,16,22,,,,,IC50 [4]: 234 µM; Activity [5]: Toxic; IC50 [6]: 138 µM
CCCCC/C=C\C/C=C\C/C=C\C/C=C\CCCC(=O)Nc1ccc(O)cc1,55,,,1500,1300,15,,
CCCCC/C=C\C/C=C\C/C=C\C/C=C\CCCC(=O)Nc1ccc2[nH]ncc2c1,2,,,300,1000,1,,
CC(=O)Nc1ccc(O)cc1 [ACETAMINOPHEN],22,13,15,,,,Active,Activity [10]: 100%; Activity [11]: 47%
CC(=O)NCc1ccc(O)cc1,4,5,7,,,,inactive,Activity [12]: 97%; Activity [13]: 71%; Activity [14]: 37%; Activity [15]: Non-toxic; Activity [16]: 227%; Activity [17]: 128%; Activity [18]: 50%; Activity [19]: inactive
CC(C(=O)O)c1cccc(C(=O)c2ccccc2)c1 (stereo not drawn),,,,,,,,inhibition [20]: 16%; inhibition [21]: 41%
CCCCC/C=C\C/C=C\C/C=C\C/C=C\CCCC(=O)NCc1ccc(O)cc1,88,,,200,100,56,,
CCCCC/C=C\C/C=C\C/C=C\C/C=C\CCCC(=O)Nc1ccc(O)c(OC)c1,62,,,1400,1000,23,,
CC(=O)Nc1ccc2[nH]ncc2c1,4,1,12,,,,inactive,inhibition [22]: 97%; inhibition [20]: 92%; inhibition [23]: 80%; Activity [15]: Non-toxic; Activity [24]: 105%; Activity [25]: 142%; Activity [26]: 29%; Activity [27]: 94%; Activity [28]: 73%; Activity [29]: 38%; inhibition [21]: 70%; IC50 [6]: 107 µM

# Source: ChEMBL document CHEMBL1151744, “New analgesics synthetically derived from the paracetamol metabolite N-(4-hydroxyphenyl)-(5Z,8Z,11Z,14Z)-icosatetra-5,8,11,14-enamide” (J Med Chem, 2008)
